Laboratory results taken from ChEMBL document CHEMBL4038304, “Chiral Indolylarylsulfone Non-Nucleoside Reverse Transcriptase Inhibitors as New Potent and Broad Spectrum Anti-HIV-1 Agents” (J Med Chem, 2017).

Assays:
[1] = molecular target: Human immunodeficiency virus type 1 reverse transcriptase (Human immunodeficiency virus 1, UniProt Q72547); experiment: Inhibition of HIV1 NL4-3 reverse transcriptase His-tagged p66/p51 associated RNA dependent DNA polymerase activity expressed in Escherichia coli assessed as reduction in [3H]dTTP incorporation using poly(rA)/oligo(dT) as template/primer by scintillation counting analysis
[2] = molecular target: Human immunodeficiency virus type 1 reverse transcriptase (Human immunodeficiency virus 1, UniProt Q72547, Y181I); experiment: Inhibition of HIV1 reverse transcriptase p66 Y181I mutant associated RNA dependent DNA polymerase activity expressed in Escherichia coli assessed as reduction in [3H]dTTP incorporation using poly(rA)/oligo(dT) as template/primer by scintillation counting analysis
[3] = tested on: Human immunodeficiency virus 1; experiment: Antiviral activity against HIV1 harboring reverse transcriptase K103N mutant infected in human […] cells assessed as protection against virus-induced cytopathic effect measured on day 5 post infection by MTT assay; format: functional, cell-based; conditions: Human immunodeficiency virus 1, 120 h
[4] = molecular target: Human immunodeficiency virus type 1 reverse transcriptase (Human immunodeficiency virus 1, UniProt Q72547, K103N); experiment: Inhibition of HIV1 reverse transcriptase p66 K103N mutant associated RNA dependent DNA polymerase activity expressed in Escherichia coli assessed as reduction in [3H]dTTP incorporation using poly(rA)/oligo(dT) as template/primer by scintillation counting analysis
[5] = tested on: Human immunodeficiency virus 1; experiment: Antiviral activity against HIV1 NL4-3 infected in human […] cells assessed as protection against virus-induced cytopathic effect measured on day 5 post infection by MTT assay; format: functional, cell-based; conditions: Human immunodeficiency virus 1, NL4-3, 120 h
In short: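 Values are means of two to three independent experiments, each run in triplicate. The lowest detectable concentration is reported where activity fell below the assay limit.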

[6] = Inhibition of HIV1 reverse transcriptase p66 K103N/[…] double mutant associated RNA dependent DNA polymerase activity expressed in Escherichia coli assessed as reduction in [3H]dTTP incorporation using poly(rA)/oligo(dT) as template/primer by scintillation counting analysis; set-up: species or system Human immunodeficiency virus 1
[7] = tested on: Human immunodeficiency virus 1; experiment: Antiviral activity against HIV1 harboring reverse transcriptase K103N /[…] double mutant infected in human […] cells assessed as protection against virus-induced cytopathic effect measured on day 5 post infection by MTT assay; format: functional, cell-based; conditions: Human immunodeficiency virus 1, 120 h
[8] = tested on: Human immunodeficiency virus 1; experiment: Antiviral activity against HIV1 harboring reverse transcriptase Y181C mutant infected in human […] cells assessed as protection against virus-induced cytopathic effect measured on day 5 post infection by MTT assay; format: functional, cell-based; conditions: Human immunodeficiency virus 1, 120 h
[9] = tested on: Human immunodeficiency virus 1; experiment: Antiviral activity against HIV1 harboring reverse transcriptase Y188L mutant infected in human […] cells assessed as protection against virus-induced cytopathic effect measured on day 5 post infection by MTT assay; format: functional, cell-based; conditions: Human immunodeficiency virus 1, 120 h
[10] = tested on: Human immunodeficiency virus 1; experiment: Ratio of EC50 for HIV-1 harboring reverse transcriptase K103N/[…] double mutant infected in human MT4 cells to EC50 for HIV1 NL4-3 infected in human MT4 cells; format: functional
In short: (§1)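 Fold change calculated as EC50 against the stated resistant mutant HIV-1 strain divided by EC50 against wild-type NL4-3. Both EC50s come from MTT read-out of virus-induced death in MT-4 cells, mean of two to three independent experiments each in triplicate.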

[11] = tested on: Human immunodeficiency virus 1; experiment: Ratio of EC50 for HIV-1 harboring reverse transcriptase Y188L mutant infected in human MT4 cells to EC50 for HIV1 NL4-3 infected in human MT4 cells; format: functional; in short: as §1
[12] = tested on: Human immunodeficiency virus 1; experiment: Ratio of EC50 for HIV-1 harboring reverse transcriptase K103N mutant infected in human MT4 cells to EC50 for HIV1 NL4-3 infected in human MT4 cells; format: functional; in short: as §1
[13] = Selectivity index, ratio of CC50 for human MT4 cells to EC50 for HIV1 NL4-3 infected in human MT4 cells; format: toxicity, cell-based; conditions: read-out: Ratio CC50/EC50
In short: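 SI computed as CC50/EC50, using the MTT-based CC50 in uninfected MT-4 cells and the MTT-based EC50 against HIV-1 NL4-3-induced cell death in MT-4 cells. Experiments were run in triplicate, two to three times.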

[14] = Cytotoxicity against human MT4 cells assessed as cell viability by MTT assay; format: cell-based
In short: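 Uninfected MT-4 cells scored for viability by MTT. […] Values are means of two to three independent experiments, each run in triplicate.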

[15] = tested on: Human immunodeficiency virus 1; experiment: Ratio of EC50 for HIV-1 harboring reverse transcriptase Y181C mutant infected in human MT4 cells to EC50 for HIV1 NL4-3 infected in human MT4 cells; format: functional; in short: as §1

Row | SMILES | IC50 [1] [nM] | IC50 [2] [nM] | EC50 [3] [nM] | IC50 [4] [nM] | EC50 [5] [nM] | IC50 [6] [nM] | EC50 [7] [nM] | EC50 [8] [nM] | EC50 [9] [nM] | Ratio EC50 [10] | Ratio EC50 [11] | Ratio EC50 [12] | selectivity ratio [13] | CC50 [14] [nM] | Ratio EC50 [15]
1 | Cc1cc(C)cc(S(=O)(=O)c2c(C(=O)N[C@H](C)C(=O)N[C@@H](C)c3ccncc3)[nH]c3ccc(Cl)cc23)c1 | 1190 | 9510 | 204 | 3550 | 1.9 | 8420 | 19300 | 668 | > 28500 |  |  |  |  |  | 
2 | Cc1cc(C)cc(S(=O)(=O)c2c(C(=O)N[C@H](C)C(=O)N[C@H](C)c3ccncc3)[nH]c3ccc(Cl)cc23)c1 | 410 | 5790 | 1210 | 23700 | 3.8 | 13800 | > 27000 | 1170 | > 27000 |  |  |  |  |  | 
3 | Cc1cc(C)cc(S(=O)(=O)c2c(C(=O)N[C@@H](C)C(=O)N[C@@H](C)c3ccncc3)[nH]c3ccc(Cl)cc23)c1 | 430 | 440 | 1.3 | 2590 | 0.6 | 860 | 1280 | 0.6 | 612 |  |  |  |  |  | 
4 | Cc1cc(C)cc(S(=O)(=O)c2c(C(=O)N[C@H](C)C(=O)NCc3ccco3)[nH]c3ccc(Cl)cc23)c1 | 145 | 276 | 311 | 70 | 0.6 | 233 | > 30200 | 933 | > 30200 |  |  |  |  |  | 
5 | Cc1cc(C)cc(S(=O)(=O)c2c(C(=O)N[C@H](C)C(=O)NCc3ccncn3)[nH]c3ccc(Cl)cc23)c1 | 1800 | 3350 | 76 | 19900 | 0.6 |  | > 24500 | 171 | 5740 |  |  |  |  |  | 
6 | Cc1cc(C)cc(S(=O)(=O)c2c(C(=O)NCC(=O)NCc3ccco3)[nH]c3ccc(Cl)cc23)c1 | 145 | 461 | 60 | 538 | 0.6 | 586 | 18500 | < 0.6 | 1120 | >26477 | >1600 | >86 | > 83400 | > 50000 | 
7 | Cc1cc(C#N)cc(C)c1Oc1nc(Nc2ccc(C#N)cc2)nc(N)c1Br [ETRAVIRINE] |  |  | 0.7 |  | 16.1 | 97 | 4.6 | 18 |  |  |  |  |  | > 23000 | 
8 | Cc1cc(C)cc(S(=O)(=O)c2c(C(=O)NCc3ccc4nc(N)[nH]c4c3)[nH]c3ccc(Cl)cc23)c1 | 278 | 284 | 18 | 183 | 0.6 | 470 | > 5890 | 79 |  | >9810 |  | 30 | > 9810 | 5890 | 132
9 | Cc1cc(C)cc(S(=O)(=O)c2c(C(=O)N[C@@H](C)C(=O)NCc3ccncn3)[nH]c3ccc(Cl)cc23)c1 | 470 | 3140 | 0.6 | 2860 | 0.6 | 14300 | 779 | 0.6 | 380 |  |  |  |  |  | 
10 | Cc1cc(C)cc(S(=O)(=O)c2c(C(=O)NC(C)C(=O)NCc3ccncn3)[nH]c3ccc(Cl)cc23)c1 (racemic) |  |  | 0.6 |  | 0.6 |  | 798 | 0.6 | 760 | >1330 | >1267 | 1 | > 46800 | 28100 | 1
11 | Cc1cc(C)cc(S(=O)(=O)c2c(C(=O)NCC(=O)NC(C)c3ccccc3F)[nH]c3ccc(Cl)cc23)c1 (racemic) |  |  | 387 |  | 0.6 |  | > 23000 | 13 | 3670 | >38345 | 6118 | 552 | > 38300 | > 23000 | 19
12 | Cc1cc(C)cc(S(=O)(=O)c2c(C(=O)NC(C)C(=O)NC(C)c3ccccc3F)[nH]c3ccc(Cl)cc23)c1 (racemic) |  |  | 36 |  | 0.6 |  | 6470 | 108 | > 15200 | 10790 | >25387 | 60 | > 25400 | 15200 | 180
13 | Cc1cc(C)cc(S(=O)(=O)c2c(C(=O)NCC(=O)NC(C)c3ccncc3)[nH]c3ccc(Cl)cc23)c1 (racemic) |  |  | 38 |  | 0.6 |  | 13300 | 0.6 | 610 | 22227 | 1017 | 64 | > 78400 | 47000 | 1
14 | Cc1cc(C)cc(S(=O)(=O)c2c(C(=O)N[C@@H](C)C(=O)N[C@H](C)c3ccncc3)[nH]c3ccc(Cl)cc23)c1 | 610 | 1700 | 0.6 | 300 | 0.6 | 490 | 1260 | 0.6 | 742 |  |  |  |  |  | 
15 | Cc1cc(C)cc(S(=O)(=O)c2c(C(=O)NCC(=O)NC(C)c3ccccc3)[nH]c3ccc(Cl)cc23)c1 (racemic) |  |  | 210 |  | 0.6 |  | > 29400 | 76 | 1620 | >48978 | 2703 | 350 | > 49000 | 29400 | 127
16 | Cc1cc(C)cc(S(=O)(=O)c2c(C(=O)NC(C)C(=O)NCc3ccccc3F)[nH]c3ccc(Cl)cc23)c1 (racemic) |  |  | 26 |  | 0.6 |  | > 23300 | 93 | 4240 | >38775 | 7067 | 43 | 23300 | 23300 | 155
17 | Cc1cc(C)cc(S(=O)(=O)c2c(C(=O)NC(C)c3ccco3)[nH]c3ccc(Cl)cc23)c1 (racemic) |  |  | 109 |  | 0.7 |  | 12000 | 22 | 350 | 17195 | 500 | 155 | > 78200 | > 54700 | 31
18 | Cc1cc(C)cc(S(=O)(=O)c2c(C(=O)NC(C)C(=O)NC(C)c3ccncc3)[nH]c3ccc(Cl)cc23)c1 (racemic) |  |  | 7.4 |  | 0.6 |  | > 36500 | 167 | 12900 | >60805 | 21488 | 12 | > 36500 | 21900 | 278
19 | Cc1cc(C)cc(S(=O)(=O)c2c(C(=O)N[C@@H](C)C(=O)NCc3ccco3)[nH]c3ccc(Cl)cc23)c1 | 113 | 14200 | 0.6 | 1120 | 0.6 | 9640 | 1890 | 3.5 | 700 |  |  |  |  |  | 
20 | Cc1cc(C)cc(S(=O)(=O)c2c(C(=O)Nc3ccnc(C#N)c3)[nH]c3ccc(Cl)cc23)c1 | 23 | 306 | 0.7 | 72 | 0.7 | 514 | > 6840 | 65 |  | >9771 |  | 1 | > 9770 | 6840 | 92
